Test results from PubChem BioAssay.
Inconclusive results are not listed. Calls of active or inactive are those of the source.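 The calls were made as follows, unless noted: active = viability increase at or above a cutoff of the median across tested compounds plus 3 SD (cut at about 8.5% in these data, passing the limit was not always enough); inconclusive = some gains above the cutoff, reason not given; inactive = the rest.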

Legend:
[1] = S. cerevisiae growth inhibition in permissive medium (OD615), pilot counter-assay for S. cerevisiae lifespan shortening project, permissive growth control (AID 705;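 active = growth inhibition above 25% in both replicates, a cutoff set 3 SD above the mean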); conditions: OD615, 24 h, at 10 µM, active compounds read high
Outline: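 System – S. cerevisiae with engineered DeaD lifespan system · Buffer or medium – SC raffinose/galactose permissive medium · Schedule – cells pre-grown 4 h, then 24 h compound exposure, 30 °C humidified · Technique – culture turbidity as optical density at 615 nm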

[2] = S. cerevisiae growth inhibition in restrictive medium, OD615, pilot screen, restrictive growth control, yeast lifespan reduction project (AID 706;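 active = growth inhibition above a set limit, 3 SD over mean compound inhibition, in both replicates, cut at about 43% in these data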;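 also: modified DeaD lifespan yeast strain shifted to restrictive glucose medium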); conditions: OD615, 48 h, at 10 µM, active compounds read high
Outline: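 Material: engineered S. cerevisiae DeaD strain / Medium: glucose-based CSMM-D restrictive medium / Compound: single dose of 10 µM compound final, 0.25% DMSO / Timing: 4 h pre-incubation, 48 h exposure at 30 °C / Technique: OD615 absorbance reading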

[3] = doxorubicin toxicity protection in MRP-1 cells – H69AR cells, CellTiter-Glo, duplicate, MRP-1 activator project, pilot screen (AID 807); conditions: H69AR viability with doxorubicin, CellTiter-Glo luminescence; at 10 µM; active compounds read high;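 also: compound pretreatment 18-22 h then 72 h combined with doxorubicin; 0% = doxorubicin alone and 100% = vehicle without doxorubicin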
[4] = viability of HCT116 without oncogenic beta-catenin – human colon tumor cells, pilot screen (AID 823;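 active = cell viability at or below a set limit in both duplicate runs, the limit being the all-compound median minus 4 SD, cut at about 23% in these data, passing the limit was not always enough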;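 also: 0% = wells killed by 20 µM Hyamine and 100% = untreated DMSO cell wells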); conditions: HCT116 beta-catenin knockout viability, CellTiter-Glo, 60 h; at 10 µM; active compounds read low
[5] = RAM pathway blockade in budding yeast – dse1pr::URA3 reporter, 5-FOA selection, pilot screen (AID 869;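 active = inhibition over a set limit, the all-compound mean plus 3 SD, in both replicate runs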;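 also: 0% = DMSO wells with no growth and 100% = 10 µM 1-NA-PP1 with full growth; RAM network block rescues cells from 5-FOA so hits raise OD615 growth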); conditions: S. cerevisiae dse1pr::URA3 5-FOA growth, OD615, 2 d; at 10 µM; active compounds read high; strain carries analog-sensitive mutant Cbk1 kinase
[6] = RAM signaling pathway blockade in yeast – S. cerevisiae, Pdr1DBD-CYC8 efflux-inhibited sensitized strain, primary screen (AID 1298;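 active = RAM network inhibition above 8.4% in each of two replicates, 3 SD over the compound average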;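 also: 0% = DMSO untreated cells without growth and 100% = 10 µM 1-NA-PP1 full growth; higher means more yeast growth rescued from 5-FOA killing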); conditions: S. cerevisiae cbk1-as DSE1-URA3 strain, 5-FOA growth OD615, 2 d; at 50 µM; active compounds read high

C=C(C)Cn1c(CCNC(=O)CCC)nc2ccccc21
inactive: growth inhibition [1] -9.26% | growth inhibition [2] -10.3% | viability increase [3] -0.98% | viability [4] 99.1% | inhibition [5] 1.54% | RAM network inhibition [6] 2.19%

Cc1cccc(N(CC(=O)Nc2c(C)n(C)n(-c3ccccc3)c2=O)S(C)(=O)=O)c1C
inactive: growth inhibition [1] -16.3% | growth inhibition [2] -3.62% | viability increase [3] -1.08% | viability [4] 95.3% | inhibition [5] 1.41% | RAM network inhibition [6] 5.77%

COc1cc(C2=Nc3c(c(C)nn3-c3ccccc3)P(=O)(N3CCOCC3)O2)cc(OC)c1OC (stereo unspecified)
inactive: growth inhibition [1] 12.4% | growth inhibition [2] 0.78% | viability increase [3] -2.26% | viability [4] 92% | inhibition [5] 0.485% | RAM network inhibition [6] 2.86%

CCn1cc(C(=O)N2CCN(c3ccccn3)CC2)c2cc(OC)c(OC)cc2c1=O
inactive: growth inhibition [1] -18% | growth inhibition [2] -7.93% | viability increase [3] -4.32% | viability [4] 104% | inhibition [5] 0.495% | RAM network inhibition [6] 6.02%

CCOC(=O)c1ccccc1NC(=O)CC1Nc2ccccc2NC1=O (stereo unspecified)
inactive: growth inhibition [1] -2.62% | growth inhibition [2] -8.37% | viability increase [3] -8.1% | viability [4] 55.7% | inhibition [5] 2.19% | RAM network inhibition [6] 6.39%

N#C/C(=C1\CCCN1)c1ccc2ccccc2n1
inactive: growth inhibition [1] 1.03% | growth inhibition [2] 3.25% | viability increase [3] -4.02% | viability [4] 94.2% | inhibition [5] 2.02% | RAM network inhibition [6] 3.18%

Cc1ccc(Cc2cnc(N)s2)o1
inactive: growth inhibition [1] -11.3% | growth inhibition [2] 10.1% | viability increase [3] -5.06% | viability [4] 75.9% | inhibition [5] 2.06% | RAM network inhibition [6] 5.71%

CCN1CCN(Cc2nc3c(c(=O)n(C)c(=O)n3C)n2CCCc2ccccc2)CC1
inactive: growth inhibition [1] -5.05% | growth inhibition [2] -8.71% | viability increase [3] -4.04% | viability [4] 91% | inhibition [5] 0.665% | RAM network inhibition [6] 7.54%

CC(=O)NCCN=Cc1sc2ccccc2c1O
inactive: growth inhibition [1] -8.43% | growth inhibition [2] -2.56% | viability increase [3] -2.42% | viability [4] 92.6% | inhibition [5] -0.315% | RAM network inhibition [6] -0.37%

C=CCn1c(CCNC(=O)C(C)(C)C)nc2ccccc21
inactive: growth inhibition [1] -10.5% | growth inhibition [2] 3.93% | viability increase [3] -1.82% | viability [4] 103% | inhibition [5] 1.94% | RAM network inhibition [6] 3.12%

CCCCCn1c(=O)[nH]c2cc(C(=O)NCc3ccc4c(c3)OCO4)ccc2c1=O
inactive: growth inhibition [1] -12.1% | growth inhibition [2] -10.7% | viability increase [3] -6.7% | viability [4] 71.2% | inhibition [5] 3.82% | RAM network inhibition [6] 5.87%

Cn1c(/C(C#N)=C2/CCCCCN2)nc2ccccc21
inactive: growth inhibition [1] -8.98% | growth inhibition [2] -2.55% | viability increase [3] -2.4% | viability [4] 89.6% | inhibition [5] 0.395% | RAM network inhibition [6] 1.35%

CC(=O)Nc1ccc(S(=O)(=O)N2CCC(c3nc4ccc(C)cc4[nH]3)CC2)cc1
inactive: growth inhibition [1] -24.1% | growth inhibition [2] 2.08% | viability increase [3] -3.15% | viability [4] 51.2% | inhibition [5] 1.47% | RAM network inhibition [6] 9.15%

O=C(CN1CCN(c2ccccn2)CC1)Nc1cccc(C(F)(F)F)c1
inactive: growth inhibition [1] -3.17% | growth inhibition [2] 5.07% | viability increase [3] -1.96% | viability [4] 97.9% | inhibition [5] 2.27% | RAM network inhibition [6] 2.45%

CCN1CCN(C(=O)C2c3cc(OC)c(OC)cc3C(=O)N(C)C2c2ccc(SC)cc2)CC1 (stereo unspecified)
inactive: growth inhibition [1] -12.5% | growth inhibition [2] -4.19% | viability increase [3] -3.74% | viability [4] 92.3% | inhibition [5] 0.995% | RAM network inhibition [6] 2.33%

CSc1nc(N(CCO)CCO)c2sc3nc(-c4ccco4)c4c(c3c2n1)CCC4
inactive: growth inhibition [1] -1.82% | growth inhibition [2] 8.15% | viability increase [3] -4.84% | viability [4] 93.9% | inhibition [5] 2.71% | RAM network inhibition [6] 8.3%

O=C1C(Cl)=C(Nc2ccccc2O)C(=O)N1c1ccccc1
inactive: growth inhibition [1] -42% | growth inhibition [2] -9.91% | viability increase [3] -6.15% | viability [4] 81.7% | inhibition [5] 2.32% | RAM network inhibition [6] 5.61%

O=C(OCC(=O)N1CCN(C(=O)c2ccco2)CC1)C1=COCCO1
inactive: growth inhibition [1] -9.26% | growth inhibition [2] -5.99% | viability increase [3] -3.83% | viability [4] 105% | inhibition [5] 2.21% | RAM network inhibition [6] 3.69%

CC(C)n1c(CNC(=O)c2ccccc2)nc2ccccc21
inactive: growth inhibition [1] -18.1% | growth inhibition [2] 9.14% | viability increase [3] -3.11% | viability [4] 100% | inhibition [5] 2.63% | RAM network inhibition [6] 1.5%

Cc1c(C(=O)NCC2COc3ccccc3O2)oc2ccc(S(=O)(=O)N3CCOCC3)cc12 (stereo unspecified)
inactive: growth inhibition [1] -22% | growth inhibition [2] -8.28% | viability increase [3] -2.13% | viability [4] 42.2% | inhibition [5] 3.01% | RAM network inhibition [6] 6.17%

CCC1SC2=NC(C)=C(C(=O)OC)C(c3ccc(C(=O)OC)cc3)N2C1=O (stereo unspecified)
inactive: growth inhibition [1] 6.67% | growth inhibition [2] 35.7% | viability increase [3] 3.25% | viability [4] 101% | inhibition [5] 1.47% | RAM network inhibition [6] 9.87%

CCOC(=O)C1CCCN(C(=O)CNC(=O)Cn2ccc3ccccc3c2=O)C1 (stereo unspecified)
inactive: growth inhibition [1] -6.4% | growth inhibition [2] -0.325% | viability increase [3] -4.65% | viability [4] 104% | inhibition [5] 0.875% | RAM network inhibition [6] 4.63%

O=c1[nH]c2ccc(S(=O)(=O)NCc3ccccn3)cc2s1
inactive: growth inhibition [1] -13.7% | growth inhibition [2] 2.04% | viability increase [3] -1.44% | viability [4] 95.8% | inhibition [5] 1.35% | RAM network inhibition [6] 6.28%

Cc1cc(C)nc(/N=c2/ssnc2Cl)c1
active: growth inhibition [1] 100% | growth inhibition [2] 89.9%
inactive: viability increase [3] -7.78% | viability [4] 30.8% | inhibition [5] 1.81% | RAM network inhibition [6] -2.52%

CCCCC(NC(C)=O)c1nc2ccccc2n1CCCC (stereo unspecified)
inactive: growth inhibition [1] -16.8% | growth inhibition [2] -12.2% | viability increase [3] -4.34% | viability [4] 86.6% | inhibition [5] 1.69% | RAM network inhibition [6] 4.56%

Clc1nc2sccn2c1/C=N/n1cnc2ccccc21
inactive: growth inhibition [1] 19.9% | growth inhibition [2] 33.8% | viability increase [3] -6.14% | viability [4] 94.7% | inhibition [5] 0.675% | RAM network inhibition [6] 2.34%

CCCCCn1c(CNC(=O)COC)nc2ccccc21
inactive: growth inhibition [1] -2.62% | growth inhibition [2] -2.4% | viability increase [3] -2.9% | viability [4] 95.4% | inhibition [5] 0.855% | RAM network inhibition [6] 2.97%

Cc1cccc(N2CCN(C(=O)c3ccc(NC(=O)C4CCCO4)cc3)CC2C)c1 (stereo unspecified)
inactive: growth inhibition [1] -10.9% | growth inhibition [2] 6.01% | viability increase [3] -2.33% | viability [4] 105% | inhibition [5] 1.11% | RAM network inhibition [6] 4.83%

COc1ccc(-c2cc3ccccc3n2CC(O)CN2CCOCC2)cc1 (stereo unspecified)
inactive: growth inhibition [1] -4.27% | growth inhibition [2] -5.21% | viability increase [3] -6.02% | viability [4] 89.7% | inhibition [5] 0.59% | RAM network inhibition [6] 2.87%

CCN(Cc1ccncc1)C(=O)c1cccc(S(=O)(=O)N2CCOCC2)c1
inactive: growth inhibition [1] -4.12% | growth inhibition [2] 6.31% | viability increase [3] -2.89% | viability [4] 99.1% | inhibition [5] 1.07% | RAM network inhibition [6] 9.82%

CC1(C)OC(=O)C(=C2CCCN2)C(=O)O1
inactive: growth inhibition [1] 0.65% | growth inhibition [2] -5.36% | viability increase [3] -1.34% | viability [4] 105% | inhibition [5] 0.815% | RAM network inhibition [6] 6.12%

CCN(CC)c1ccc(NC(=O)c2ccc(NC(=O)C3CCCO3)cc2)c(C)c1 (stereo unspecified)
inactive: growth inhibition [1] -6.83% | growth inhibition [2] 3.42% | viability increase [3] 1.38% | viability [4] 94.8% | inhibition [5] 0.965% | RAM network inhibition [6] 6.65%

Cc1ccc(S(=O)(=O)N2CCC(C(=O)N[C@@H](C)C(=O)NCC3CCCO3)CC2)cc1 (stereo partly specified)
inactive: growth inhibition [1] -19.6% | growth inhibition [2] -9.68% | viability increase [3] -2.65% | viability [4] 97% | inhibition [5] 2.1% | RAM network inhibition [6] -0.73%

COC(=O)CCC(=O)Oc1ccc(OC(=O)CCC(=O)OC)cc1
inactive: growth inhibition [1] 7.12% | growth inhibition [2] 2.51% | viability increase [3] -4.94% | viability [4] 72.9% | inhibition [5] 1.48% | RAM network inhibition [6] 0.94%

CCOC(=O)c1cc(NC(=O)OC)c(C)nc1C
inactive: growth inhibition [1] -4.66% | growth inhibition [2] 4.23% | viability increase [3] -2.65% | viability [4] 106% | inhibition [5] 0.81% | RAM network inhibition [6] 3.38%

CCC1CCCCN1C(=O)CSc1nc2c([nH]c3ccccc32)c(=O)n1C (stereo unspecified)
inactive: growth inhibition [1] -5.5% | growth inhibition [2] -4.4% | viability increase [3] -8.15% | viability [4] 55.7% | inhibition [5] 1.36% | RAM network inhibition [6] 3.27%

C=C(C)Cn1c(CCNC(=O)C(C)(C)C)nc2ccccc21
inactive: growth inhibition [1] -12.7% | growth inhibition [2] 6.9% | viability increase [3] 0.45% | viability [4] 100% | inhibition [5] 2.33% | RAM network inhibition [6] 1.51%

CCOC(=O)C1CCN(CCC(=O)Nc2cccc(Cl)c2C)CC1
inactive: growth inhibition [1] -11.2% | growth inhibition [2] -0.95% | viability increase [3] -2.59% | viability [4] 94.6% | inhibition [5] 1.46% | RAM network inhibition [6] 2.35%

Brc1cc(Br)c2ncnc(N3CCCCC3)c2c1
inactive: growth inhibition [1] -2.35% | growth inhibition [2] -19.5% | viability increase [3] -7.95% | inhibition [5] 2.7% | RAM network inhibition [6] 2.58%
active: viability [4] 15.9%

Cc1nc2nc(SCC(=O)N3CCOCC3)nn2c(C)c1Cc1c(F)cccc1Cl
inactive: growth inhibition [1] -2.75% | growth inhibition [2] 34% | viability increase [3] -6.91% | viability [4] 88.4% | inhibition [5] 0.35% | RAM network inhibition [6] 3.17%

COc1ccc(C(=O)Nc2ccccc2-c2nnn(CC(=O)NCc3ccco3)n2)cc1
inactive: growth inhibition [1] -1.97% | growth inhibition [2] 10% | viability increase [3] -2.04% | viability [4] 78% | inhibition [5] 4.12% | RAM network inhibition [6] 7.41%
